Values belong to the molecule of their own block, whether it stands above or below them.
Key:
[1] = tested on: Rattus norvegicus; experiment: Potency relative to phenylbutazone at 0.005 mM/kg; assay type: functional
[2] = tested on: Rattus norvegicus; experiment: Antiinflammatory efficacy is measured by the weight gain in rats during the 3 week adjuvant arthritis test at 0.02 mM/kg (8.76 mg); assay type: functional
In short: (§1)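 Rats were adjuvant-injected (M. butyricum in mineral oil, one hind paw) or given a mineral-oil placebo. They were dosed by gavage daily for 21 days from the injection day, with vehicle only for both control groups, then weighed at the end. Weight gain % = (treated − adjuvant control)/(negative control − adjuvant control) × 100.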

[3] = tested on: Rattus norvegicus; experiment: Ulcerogenicity was measured in stomach during the 3 week adjuvant arthritis test, no of animals with ulcers out of 8 animals tested at 0.02 mM/kg (8.76 mg) was reported; assay type: functional
In short: (§2)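 Male Sprague-Dawley rats (200–230 g) were injected in the plantar tissue of one hind paw with 0.1 mL of 0.6% M. butyricum suspension in heavy mineral oil. Daily oral gavage began on the day of adjuvant injection and ran for the 21 days, with drug suspended in 1% gum tragacanth or a corn oil-water emulsion. At the end the rats were sacrificed and the small intestine and stomach were examined for ulcers. Results are given as animals with ulcers/animals tested.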

[4] = tested on: Rattus norvegicus; experiment: The mean increase in paw volume was compared between drug treated groups and placebo to calculate the percent inhibition in rats at 0.02 mmol/kg by carrageenan Edema Assay; 50-59; assay type: functional
[5] = tested on: Rattus norvegicus; experiment: Antiinflammatory efficacy is measured by the percent inhibition of paw volume during the 3 week adjuvant arthritis test at 0.005 mM/kg (2.19 mg); assay type: functional
In short: (§3)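 Male Sprague-Dawley rats (200–230 g) were used in groups of eight. Each received 0.1 mL of 0.6% M. butyricum in heavy mineral oil into the plantar tissue of one hind paw. Daily oral gavage in 1% gum tragacanth or corn oil-water emulsion began on the injection day and ran 21 days. Total hind paw volume was measured by mercury displacement, and inhibition was taken versus vehicle-treated adjuvant controls.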

[6] = species on record: Rattus norvegicus; experiment: Compound was evaluated for highest non-ulcerogenic dose (less than 50% ulcer incidence); assay type: functional; details: read-out: ED50
In short: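 Taken from the 21-day adjuvant arthritis test in male Sprague-Dawley rats dosed orally each day from the day of adjuvant injection. Small intestines and stomachs were examined for ulceration at the end. The value is the highest dose giving less than 50% ulcer incidence.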

[7] = tested on: Rattus norvegicus; experiment: Antiinflammatory efficacy is measured by the percent inhibition of paw volume during the 3 week adjuvant arthritis test at 0.02 mM/kg (8.76 mg); assay type: functional; in short: as §3
[8] = tested on: Rattus norvegicus; experiment: Ulcerogenicity was measured in intestine during the 3 week adjuvant arthritis test, no of animals with ulcers out of 8 animals tested at 0.02 mM/kg (8.76 mg) was reported; assay type: functional
In short: (§4)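 In the 21-day adjuvant arthritis model, male Sprague-Dawley rats (200–230 g) received an M. butyricum mineral-oil suspension into one hind paw. They were dosed daily by gavage from the day of injection. At the end of the study the rats were killed, and the small intestines were examined for ulcers. Results are given as the number of ulcerated animals over the number tested.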

[9] = tested on: Rattus norvegicus; experiment: Antiinflammatory efficacy is measured by the weight gain in rats during the 3 week adjuvant arthritis test at 0.005 mM/kg (2.19 mg); assay type: functional; in short: as §1
[10] = tested on: Rattus norvegicus; experiment: Ulcerogenicity was measured in intestine during the 3 week adjuvant arthritis test, no of animals with ulcers out of animals tested at 0.08 mM/kg (35.0 mg) was reported; toxic; assay type: functional, organism-based; in short: as §2
[11] = tested on: Rattus norvegicus; experiment: Ulcerogenicity was measured in intestine during the 3 week adjuvant arthritis test.(animals with ulcers/animals in test) at 0.16 mM/kg (58.2 mg); 4/8; assay type: functional; in short: as §2
[12] = tested on: Rattus norvegicus; experiment: Antiinflammatory efficacy is measured by the weight gain in rats during the 3 week adjuvant arthritis test at 0.02 mM/kg (7.28 mg); assay type: functional; in short: as §1
[13] = tested on: Rattus norvegicus; experiment: Ulcerogenicity was measured in intestine during the 3 week adjuvant arthritis test, no of animals with ulcers out of 8 animals tested at 0.08 mM/kg (29.1 mg) was reported; assay type: functional; in short: as §4
[14] = tested on: Rattus norvegicus; experiment: Antiinflammatory efficacy is measured by the weight gain in rats during the 3 week adjuvant arthritis test at 0.005 mM/kg (1.82 mg); assay type: functional; in short: as §1
[15] = tested on: Rattus norvegicus; experiment: Ulcerogenicity was measured in stomach during the 3 week adjuvant arthritis test, no of animals with ulcers out of 7 animals tested at 0.32 mM/kg (116.4 mg) was reported; assay type: functional; in short: as §2
[16] = tested on: Rattus norvegicus; experiment: Antiinflammatory efficacy is measured by the percent inhibition of paw volume during the 3 week adjuvant arthritis test at 0.02 mM/kg (7.28 mg); assay type: functional; in short: as §3
[17] = tested on: Rattus norvegicus; experiment: Antiinflammatory efficacy is measured by the weight gain in rats during the 3 week adjuvant arthritis test at 0.32 mM/kg (116.4 mg); assay type: functional
In short: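 Male Sprague-Dawley rats (200–230 g), eight per group, received 0.1 mL of 0.6% M. butyricum in heavy mineral oil (negative controls: mineral oil) into one hind-paw plantar tissue. Daily gavage in 1% gum tragacanth or corn oil-water emulsion began on the injection day, for 21 days. Weight gain is expressed as (treated − adjuvant control)/(negative control − adjuvant control) × 100.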

[18] = tested on: Rattus norvegicus; experiment: Ulcerogenicity was measured in intestine during the 3 week adjuvant arthritis test, no of animals with ulcers out of 7 animals tested at 0.32 mM/kg (116.4 mg) was reported; assay type: functional; in short: as §4
[19] = tested on: Rattus norvegicus; experiment: Antiinflammatory efficacy is measured by the percent inhibition of paw volume during the 3 week adjuvant arthritis test at 0.08 mM/kg (29.1 mg); assay type: functional; in short: as §3
[20] = biological target: prostaglandin synthetase (Bos taurus); experiment: Inhibitory concentration against prostaglandin synthetase from bull seminal vesicles
[21] = species on record: Mus musculus; experiment: Effective Dose 50 is the amount of material required to elicit analgesic effect in 50% of an animal population
[22] = tested on: Rattus norvegicus; experiment: Antiinflammatory efficacy is measured by the weight gain in rats during the 3 week adjuvant arthritis test at 0.16 mM/kg (58.2 mg); assay type: functional; in short: as §1
[23] = tested on: Rattus norvegicus; experiment: Ulcerogenicity was measured in stomach during the 3 week adjuvant arthritis test, no of animals with ulcers out of 8 animals tested at 0.16 mM/kg (58.2 mg) was reported; assay type: functional; in short: as §2
[24] = tested on: Rattus norvegicus; experiment: The mean increase in paw volume was compared between drug treated groups and placebo to calculate the percent inhibition in rats at 0.02 mmol/kg by carrageenan Edema Assay; 30-39; assay type: functional
[25] = species on record: Rattus norvegicus; experiment: Effective Dose 50 is the amount of material required to elicit inflammatory effect in 50% of an animal population; assay type: functional
In short: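 In the 21-day adjuvant arthritis test in male Sprague-Dawley rats, daily gavage started on the day of M. butyricum injection. At the end, total hind paw volume was measured by mercury displacement. ED50 is the dose giving 50% inhibition of total hind paw volume change.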

[26] = tested on: Rattus norvegicus; experiment: Antiinflammatory efficacy is measured by the percent inhibition of paw volume during the 3 week adjuvant arthritis test at 0.005 mM/kg (1.82 mg); assay type: functional; in short: as §3
[27] = tested on: Rattus norvegicus; experiment: The percent inhibition was calculated from the average differences in hind paw volume between the adjuvant injected controls and the adjuvant-injected medicated rats at 0.08 mmol/kg; 60-69; assay type: functional
[28] = tested on: Rattus norvegicus; experiment: Ulcerogenicity was measured in stomach during the 3 week adjuvant arthritis test, no of animals with ulcers out of 8 animals tested at 0.08 mM/kg (29.1 mg) was reported; assay type: functional; in short: as §2
[29] = tested on: Rattus norvegicus; experiment: Antiinflammatory efficacy is measured by the weight gain in rats during the 3 week adjuvant arthritis test at 0.08 mM/kg (29.1 mg); assay type: functional; in short: as §1

SMILES: CC(CN1CCCCC1CC1CCCCC1)c1cccc(C(=O)c2ccc(Cl)cc2)c1 (centres undefined)
Relative potency [1]: 11.9% | Weight gain [2]: 89% | Ulcerogenic index [3]: 0 | inhibition in vivo at 20 µmol/kg [4]: 50% | Inhibition [5]: 62% | highest non-ulcerogenic dose [6]: 3 µmol/kg | Inhibition [7]: 90% | Ulcerogenic index [8]: 0 | Weight gain [9]: 34% | Ulcerogenic index [10]: Toxic

IC50 [20]: 10 µM
SMILES: CC(CN1CCOCC1)c1cccc(C(=O)c2ccccc2)c1.Cl (centres undefined)
Ulcerogenic index [11]: 4 | Weight gain [12]: 10% | Ulcerogenic index [13]: 5 | Weight gain [14]: 2% | Ulcerogenic index [15]: 1 | Inhibition [16]: 72% | Weight gain [17]: 46% | Ulcerogenic index [18]: 7 | Inhibition [19]: 89% | ED50 [21]: 8.4 mg/kg | Weight gain [22]: 70% | Ulcerogenic index [23]: 2 | Inhibition [24]: 30% | ED50 [25]: 5 µmol/kg | Inhibition [26]: 49% | Inhibition [27]: 60% | Ulcerogenic index [28]: 0 | Weight gain [29]: 43%
